ChEMBL document CHEMBL1177669, “Synthesis and biological study of 3-(phenylsulfonyl)thieno[2,3-e][1,2,3]triazolo[1,5-a]pyrimidines as potent and selective serotonin 5-HT6 receptor antagonists” (Bioorg Med Chem, 2010)

Legend:
[1] = molecular target: 5-hydroxytryptamine receptor 4 (Homo sapiens) (UniProt Q13639); assay: Binding affinity to 5HT4 receptor at 1 uM by radioligand displacement assay
Procedure, shortened: (§1)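 Competitive radioligand binding run by MDS Pharma Services on a serotonin receptor panel. Test compound at 1 µM. Read-out is % displacement of radioligand from each receptor complex.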

[2] = molecular target: T1, 5-hydroxytryptamine receptor 6 (Homo sapiens, UniProt P50406); assay: Antagonist activity at human recombinant 5HT6 receptor expressed in HEK293 cells assessed as inhibition of serotonin-induced cAMP production; assay type: functional, cell-based
Procedure, shortened: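 HEK293 cells stably expressing recombinant human 5-HT6R, stimulated with serotonin. cAMP from adenylyl cyclase measured by LANCE. Compounds screened at 5 and 10 μM. IC50 determined for compounds giving more than 50% inhibition of cAMP synthesis at 5 μM.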

[3] = molecular target: T2, 5-hydroxytryptamine receptor 1A (Homo sapiens) (UniProt P08908); assay: Binding affinity to 5HT1A receptor at 1 uM by radioligand displacement assay; procedure, shortened: as §1
T2 sequence (whole entry): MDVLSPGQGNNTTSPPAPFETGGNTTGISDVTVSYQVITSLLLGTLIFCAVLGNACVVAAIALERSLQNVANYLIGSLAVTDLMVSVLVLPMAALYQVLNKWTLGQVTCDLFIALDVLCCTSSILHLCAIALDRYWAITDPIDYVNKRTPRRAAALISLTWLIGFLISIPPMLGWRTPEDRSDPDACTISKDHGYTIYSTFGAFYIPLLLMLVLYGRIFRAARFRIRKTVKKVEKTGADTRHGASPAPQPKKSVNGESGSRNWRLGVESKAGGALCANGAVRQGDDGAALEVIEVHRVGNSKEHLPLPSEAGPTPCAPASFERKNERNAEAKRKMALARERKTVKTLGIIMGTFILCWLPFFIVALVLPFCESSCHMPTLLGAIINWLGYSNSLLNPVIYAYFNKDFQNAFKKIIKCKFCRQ

[4] = molecular target: 5-hydroxytryptamine receptor 7 (Homo sapiens) (UniProt P34969); assay: Binding affinity to 5HT7 receptor at 1 uM by radioligand displacement assay; procedure, shortened: as §1
[5] = molecular target: T1, 5-hydroxytryptamine receptor 6; assay: Binding affinity to human recombinant 5HT6 receptor expressed in HEK293 cells at 1 uM by radioligand displacement assay; assay type: cell-based; procedure, shortened: as §1
hERG (KCNH2) [6] = molecular target: T3, hERG (KCNH2) (Homo sapiens, UniProt Q12809); assay: Inhibition of human ERG at 15 uM by patch clamp assay
Procedure, shortened: (§2)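 hERG potassium channel inhibition measured by patch clamp, performed by MDS Pharma Services. Read-out is % inhibition at a single test concentration.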

[7] = molecular target: 5-hydroxytryptamine receptor 2B (Homo sapiens) (UniProt P41595); assay: Binding affinity to 5HT2B receptor at 1 uM by radioligand displacement assay; procedure, shortened: as §1
[8] = molecular target: 5-hydroxytryptamine receptor 2A (Homo sapiens) (UniProt P28223); assay: Binding affinity to 5HT2A receptor at 1 uM by radioligand displacement assay; procedure, shortened: as §1
[9] = molecular target: 5-hydroxytryptamine receptor 1B (Homo sapiens) (UniProt P28222); assay: Binding affinity to 5HT1B receptor at 1 uM by radioligand displacement assay; procedure, shortened: as §1
[10] = molecular target: T4, 5-hydroxytryptamine receptor 2C (Homo sapiens) (UniProt P28335); assay: Binding affinity to 5HT2C receptor at 1 uM by radioligand displacement assay; procedure, shortened: as §1
T4 sequence (whole entry): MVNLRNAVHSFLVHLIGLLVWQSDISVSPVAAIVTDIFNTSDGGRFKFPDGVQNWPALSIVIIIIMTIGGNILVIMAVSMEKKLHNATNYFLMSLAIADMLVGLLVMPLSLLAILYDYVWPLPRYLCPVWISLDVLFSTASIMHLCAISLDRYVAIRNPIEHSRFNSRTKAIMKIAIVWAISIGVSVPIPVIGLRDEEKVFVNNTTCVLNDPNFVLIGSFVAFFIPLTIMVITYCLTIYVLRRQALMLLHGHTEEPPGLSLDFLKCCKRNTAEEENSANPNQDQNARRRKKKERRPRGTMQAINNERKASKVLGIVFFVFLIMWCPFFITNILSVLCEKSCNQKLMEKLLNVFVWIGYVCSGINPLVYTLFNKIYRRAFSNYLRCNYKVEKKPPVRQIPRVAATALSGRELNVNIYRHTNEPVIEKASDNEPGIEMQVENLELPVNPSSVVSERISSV

[11] = molecular target: T5, 5-hydroxytryptamine receptor 3A (Homo sapiens) (UniProt P46098); assay: Binding affinity to 5HT3 receptor at 1 uM by radioligand displacement assay; procedure, shortened: as §1
T5 sequence (whole entry): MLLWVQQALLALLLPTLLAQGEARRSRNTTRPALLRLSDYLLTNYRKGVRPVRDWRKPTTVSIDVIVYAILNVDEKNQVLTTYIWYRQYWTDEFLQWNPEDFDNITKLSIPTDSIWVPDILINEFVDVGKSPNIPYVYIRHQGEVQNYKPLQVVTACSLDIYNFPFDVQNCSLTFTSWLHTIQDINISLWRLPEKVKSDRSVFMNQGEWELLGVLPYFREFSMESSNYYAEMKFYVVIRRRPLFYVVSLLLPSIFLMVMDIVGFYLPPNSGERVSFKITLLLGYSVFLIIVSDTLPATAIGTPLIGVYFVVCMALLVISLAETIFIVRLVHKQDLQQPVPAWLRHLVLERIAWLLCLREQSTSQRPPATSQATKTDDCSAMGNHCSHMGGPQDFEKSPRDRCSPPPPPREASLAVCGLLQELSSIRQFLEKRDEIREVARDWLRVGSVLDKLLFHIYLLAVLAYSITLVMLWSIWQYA

[12] = molecular target: T1, 5-hydroxytryptamine receptor 6; assay: Binding affinity to human recombinant 5HT6 receptor expressed in HEK293 cells by radioligand displacement assay; assay type: cell-based
Procedure, shortened: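 Competitive radioligand binding at the 5-HT6 receptor, run by MDS Pharma Services as part of a serotonin receptor panel. IC50 and Ki values derived.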

hERG (KCNH2) [13] = molecular target: T3, hERG (KCNH2); assay: Inhibition of human ERG at 30 uM by patch clamp assay; procedure, shortened: as §2

T1 sequence (P50406 whole entry): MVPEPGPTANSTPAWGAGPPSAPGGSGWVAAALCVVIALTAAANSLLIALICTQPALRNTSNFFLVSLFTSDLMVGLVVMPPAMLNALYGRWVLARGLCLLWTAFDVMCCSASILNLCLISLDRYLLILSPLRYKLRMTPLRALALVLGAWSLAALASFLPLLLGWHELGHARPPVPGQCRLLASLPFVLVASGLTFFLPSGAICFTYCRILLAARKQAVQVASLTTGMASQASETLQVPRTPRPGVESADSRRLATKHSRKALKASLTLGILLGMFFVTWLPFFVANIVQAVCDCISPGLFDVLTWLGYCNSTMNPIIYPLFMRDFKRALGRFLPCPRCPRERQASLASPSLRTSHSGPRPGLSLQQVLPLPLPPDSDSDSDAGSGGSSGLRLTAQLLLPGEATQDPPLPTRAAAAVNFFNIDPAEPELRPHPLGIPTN
T3 sequence (Q12809 whole entry): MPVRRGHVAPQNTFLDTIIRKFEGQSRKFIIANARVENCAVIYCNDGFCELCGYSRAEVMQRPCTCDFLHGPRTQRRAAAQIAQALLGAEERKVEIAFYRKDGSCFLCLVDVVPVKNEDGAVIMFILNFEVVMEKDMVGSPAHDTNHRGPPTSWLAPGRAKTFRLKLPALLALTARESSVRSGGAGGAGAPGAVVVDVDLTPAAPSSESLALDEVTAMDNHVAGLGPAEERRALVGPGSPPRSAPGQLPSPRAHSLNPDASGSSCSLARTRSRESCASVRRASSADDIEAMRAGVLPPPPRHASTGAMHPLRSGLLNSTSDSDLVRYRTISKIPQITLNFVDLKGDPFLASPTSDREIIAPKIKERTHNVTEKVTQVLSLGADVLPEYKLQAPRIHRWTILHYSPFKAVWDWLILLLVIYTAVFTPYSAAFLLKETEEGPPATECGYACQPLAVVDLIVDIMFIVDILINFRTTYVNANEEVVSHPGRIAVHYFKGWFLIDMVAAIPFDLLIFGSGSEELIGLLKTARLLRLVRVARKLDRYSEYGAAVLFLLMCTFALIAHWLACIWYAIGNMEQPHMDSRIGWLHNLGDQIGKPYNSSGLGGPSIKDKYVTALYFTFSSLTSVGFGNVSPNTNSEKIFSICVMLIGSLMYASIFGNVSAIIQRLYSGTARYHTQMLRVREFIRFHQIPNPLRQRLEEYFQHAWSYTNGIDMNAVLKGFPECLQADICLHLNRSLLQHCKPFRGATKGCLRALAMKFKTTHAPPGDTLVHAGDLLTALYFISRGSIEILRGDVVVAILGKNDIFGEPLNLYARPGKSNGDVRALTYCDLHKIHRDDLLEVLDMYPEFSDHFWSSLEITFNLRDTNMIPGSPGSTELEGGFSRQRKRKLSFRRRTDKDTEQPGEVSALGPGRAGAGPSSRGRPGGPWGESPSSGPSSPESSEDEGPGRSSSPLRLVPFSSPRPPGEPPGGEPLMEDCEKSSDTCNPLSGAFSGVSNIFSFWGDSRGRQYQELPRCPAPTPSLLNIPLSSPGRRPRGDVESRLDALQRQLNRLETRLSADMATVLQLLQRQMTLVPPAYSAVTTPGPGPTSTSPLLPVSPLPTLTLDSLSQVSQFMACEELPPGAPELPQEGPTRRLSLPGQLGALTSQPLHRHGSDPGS
Chain of 5-hydroxytryptamine receptor 1B (Homo sapiens) (P28222 whole entry): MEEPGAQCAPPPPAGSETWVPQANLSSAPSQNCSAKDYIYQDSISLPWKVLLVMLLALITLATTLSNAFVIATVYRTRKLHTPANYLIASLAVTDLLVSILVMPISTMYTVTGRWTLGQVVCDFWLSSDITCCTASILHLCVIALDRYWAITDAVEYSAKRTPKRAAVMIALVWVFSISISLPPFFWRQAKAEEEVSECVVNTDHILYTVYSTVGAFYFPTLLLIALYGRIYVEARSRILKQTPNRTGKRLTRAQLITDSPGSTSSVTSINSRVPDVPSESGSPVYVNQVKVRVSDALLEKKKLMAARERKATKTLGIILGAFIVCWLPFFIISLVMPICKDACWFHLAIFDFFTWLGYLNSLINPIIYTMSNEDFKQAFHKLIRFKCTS
Chain of 5-hydroxytryptamine receptor 7 (Homo sapiens) (P34969 whole entry): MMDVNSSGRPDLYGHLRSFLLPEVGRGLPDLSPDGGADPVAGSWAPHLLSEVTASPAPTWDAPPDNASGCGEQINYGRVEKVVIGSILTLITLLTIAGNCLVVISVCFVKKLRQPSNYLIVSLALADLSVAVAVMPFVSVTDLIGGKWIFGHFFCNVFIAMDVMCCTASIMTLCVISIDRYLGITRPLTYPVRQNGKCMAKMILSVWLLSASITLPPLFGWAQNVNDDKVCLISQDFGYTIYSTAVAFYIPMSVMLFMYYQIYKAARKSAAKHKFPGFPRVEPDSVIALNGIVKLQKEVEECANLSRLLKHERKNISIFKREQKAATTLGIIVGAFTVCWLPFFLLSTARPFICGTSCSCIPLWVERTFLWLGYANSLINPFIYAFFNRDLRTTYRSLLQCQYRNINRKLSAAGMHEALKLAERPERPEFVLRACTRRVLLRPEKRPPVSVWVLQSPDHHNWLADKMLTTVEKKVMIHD
Chain of 5-hydroxytryptamine receptor 2A (Homo sapiens) (P28223 whole entry): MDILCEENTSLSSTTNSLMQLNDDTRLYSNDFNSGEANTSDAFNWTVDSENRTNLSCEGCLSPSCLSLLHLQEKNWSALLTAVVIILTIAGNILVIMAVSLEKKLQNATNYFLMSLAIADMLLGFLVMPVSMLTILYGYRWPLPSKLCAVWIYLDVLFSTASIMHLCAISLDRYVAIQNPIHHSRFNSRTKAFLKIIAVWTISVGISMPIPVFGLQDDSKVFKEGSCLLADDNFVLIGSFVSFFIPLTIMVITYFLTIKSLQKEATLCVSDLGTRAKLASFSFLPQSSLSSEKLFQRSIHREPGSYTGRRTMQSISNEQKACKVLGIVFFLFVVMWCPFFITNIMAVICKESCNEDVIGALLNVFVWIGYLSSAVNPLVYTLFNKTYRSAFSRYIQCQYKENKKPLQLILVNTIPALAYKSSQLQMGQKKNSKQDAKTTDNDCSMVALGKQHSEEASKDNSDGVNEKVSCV
Chain of 5-hydroxytryptamine receptor 4 (Homo sapiens) (Q13639 whole entry): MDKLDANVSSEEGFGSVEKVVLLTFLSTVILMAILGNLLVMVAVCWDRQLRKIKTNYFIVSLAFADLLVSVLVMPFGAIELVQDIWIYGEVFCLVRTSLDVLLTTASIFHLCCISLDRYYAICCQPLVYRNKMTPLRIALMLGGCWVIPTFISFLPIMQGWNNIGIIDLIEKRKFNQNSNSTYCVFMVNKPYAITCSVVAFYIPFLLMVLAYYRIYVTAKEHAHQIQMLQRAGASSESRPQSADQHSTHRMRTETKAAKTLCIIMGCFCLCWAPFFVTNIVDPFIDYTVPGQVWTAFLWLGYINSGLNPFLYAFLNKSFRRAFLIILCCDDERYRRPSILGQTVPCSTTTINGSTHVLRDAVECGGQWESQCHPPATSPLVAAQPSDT
Chain of 5-hydroxytryptamine receptor 2B (Homo sapiens) (P41595 whole entry): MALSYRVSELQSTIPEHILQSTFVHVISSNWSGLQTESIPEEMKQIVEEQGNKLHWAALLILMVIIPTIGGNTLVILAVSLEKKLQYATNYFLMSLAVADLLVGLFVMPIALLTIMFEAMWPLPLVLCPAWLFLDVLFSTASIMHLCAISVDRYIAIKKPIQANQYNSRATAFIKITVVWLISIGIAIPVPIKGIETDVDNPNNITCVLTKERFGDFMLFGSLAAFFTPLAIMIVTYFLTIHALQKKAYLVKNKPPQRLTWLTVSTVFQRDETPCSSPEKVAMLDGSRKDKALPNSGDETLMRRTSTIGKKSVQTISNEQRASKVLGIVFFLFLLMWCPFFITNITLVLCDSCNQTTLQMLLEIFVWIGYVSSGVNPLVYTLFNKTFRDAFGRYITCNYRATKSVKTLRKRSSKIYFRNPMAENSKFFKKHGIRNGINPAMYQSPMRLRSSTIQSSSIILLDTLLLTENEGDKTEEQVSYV

Structure (SMILES) | Activity [1] [%] | IC50 [2] [nM] | Activity [3] [%] | Activity [4] [%] | Activity [5] [%] | inhibition at 15 µM (hERG (KCNH2) [6]) [%] | Activity [7] [%] | Activity [8] [%] | Activity [9] [%] | Activity [10] [%] | Activity [11] [%] | IC50 [12] [nM] | Ki [12] [nM] | inhibition at 30 µM (hERG (KCNH2) [13]) [%]
CN(Cc1ccccc1)c1nc2c(S(=O)(=O)c3ccccc3)nnn2c2ccsc12 | 33 | 170 | 2 | -2 | 103 | 20 | 12 | 15 | 1 | 2 | -7 | 5 | 2.3 | –
CN(Cc1ccccc1)c1nc2c(S(=O)(=O)c3cccc(Cl)c3)nnn2c2ccsc12 | 41 | 920 | 9 | 6 | 106 | – | 46 | 50 | 3 | 15 | -3 | 7.5 | 3.5 | 20
